The text below walks through data of ChEMBL document CHEMBL3994644, “Discovery of AAT-008, a novel, potent, and selective prostaglandin EP4 receptor antagonist” (Bioorg Med Chem Lett, 2017).

SMILES strings stand for the structures. Converted amounts (≈) assume the structure as drawn. Some results are limits rather than exact numbers.

In data set [1] the target is Prostaglandin E receptor 4 (Canis lupus familiaris, UniProt Q9TU16). Put plainly: Antagonist activity at dog recombinant EP4 receptor.
Chain of Prostaglandin E receptor 4 (Q9TU16 whole entry): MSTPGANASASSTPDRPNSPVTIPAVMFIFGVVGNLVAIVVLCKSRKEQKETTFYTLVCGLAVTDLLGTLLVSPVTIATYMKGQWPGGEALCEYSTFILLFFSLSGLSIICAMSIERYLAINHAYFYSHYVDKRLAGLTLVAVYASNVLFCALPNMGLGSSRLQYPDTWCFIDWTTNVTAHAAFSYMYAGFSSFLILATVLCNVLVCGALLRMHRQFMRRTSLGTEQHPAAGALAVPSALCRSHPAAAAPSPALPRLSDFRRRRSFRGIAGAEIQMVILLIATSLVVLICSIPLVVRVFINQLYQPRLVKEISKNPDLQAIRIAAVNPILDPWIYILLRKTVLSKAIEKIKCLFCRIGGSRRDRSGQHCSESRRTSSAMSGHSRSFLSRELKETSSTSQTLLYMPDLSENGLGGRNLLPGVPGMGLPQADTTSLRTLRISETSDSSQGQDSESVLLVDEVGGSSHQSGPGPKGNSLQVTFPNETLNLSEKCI
The target in data set [2] is Prostaglandin E2 receptor EP4 subtype (Rattus norvegicus, UniProt P43114). Put plainly: Antagonist activity at rat recombinant EP4 receptor.
Chain of Prostaglandin E2 receptor EP4 subtype (Rattus norvegicus, UniProt P43114) (P43114 whole entry): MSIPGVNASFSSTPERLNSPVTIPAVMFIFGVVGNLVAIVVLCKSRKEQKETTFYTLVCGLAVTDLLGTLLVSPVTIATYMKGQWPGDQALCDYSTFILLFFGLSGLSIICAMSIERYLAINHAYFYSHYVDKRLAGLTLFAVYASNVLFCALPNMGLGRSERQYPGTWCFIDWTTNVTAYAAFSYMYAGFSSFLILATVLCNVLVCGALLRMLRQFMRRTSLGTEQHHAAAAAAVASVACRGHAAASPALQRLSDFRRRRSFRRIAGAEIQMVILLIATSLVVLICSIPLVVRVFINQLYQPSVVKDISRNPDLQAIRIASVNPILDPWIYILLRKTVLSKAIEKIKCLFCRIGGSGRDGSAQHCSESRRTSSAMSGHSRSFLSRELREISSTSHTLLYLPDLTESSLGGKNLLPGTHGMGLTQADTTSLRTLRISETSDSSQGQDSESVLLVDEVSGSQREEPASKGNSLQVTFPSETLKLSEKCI
Data set [3] concerns the target Prostaglandin E2 receptor EP4 subtype (Homo sapiens, UniProt P35408). Put plainly: Antagonist activity at human EP4 receptor expressed in HEK293 cells assessed as inhibition of PGE2-induced cAMP level by HTS assay. Format: functional, cell-based.
The target in data set [4] is T1, Prostaglandin E2 receptor EP1 subtype (Homo sapiens, UniProt P34995).
T1 sequence (P34995 whole entry): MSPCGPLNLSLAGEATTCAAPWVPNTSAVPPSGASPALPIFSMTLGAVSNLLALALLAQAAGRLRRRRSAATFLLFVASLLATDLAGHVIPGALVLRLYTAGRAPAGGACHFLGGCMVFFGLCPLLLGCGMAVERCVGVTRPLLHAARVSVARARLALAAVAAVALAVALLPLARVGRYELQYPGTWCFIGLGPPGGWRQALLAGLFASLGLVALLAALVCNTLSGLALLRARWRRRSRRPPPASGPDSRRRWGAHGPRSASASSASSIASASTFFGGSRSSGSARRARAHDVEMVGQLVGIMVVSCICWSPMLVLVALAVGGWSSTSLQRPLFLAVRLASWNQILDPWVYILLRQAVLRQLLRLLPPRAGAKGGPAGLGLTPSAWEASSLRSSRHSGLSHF
As to the kind of experiment: Antagonist activity at human EP1 receptor.

In data set [5] the target is Prostaglandin E2 receptor EP2 subtype (Homo sapiens, UniProt P43116). Put plainly: Antagonist activity at human EP2 receptor.
Chain of Prostaglandin E2 receptor EP2 subtype (P43116 whole entry): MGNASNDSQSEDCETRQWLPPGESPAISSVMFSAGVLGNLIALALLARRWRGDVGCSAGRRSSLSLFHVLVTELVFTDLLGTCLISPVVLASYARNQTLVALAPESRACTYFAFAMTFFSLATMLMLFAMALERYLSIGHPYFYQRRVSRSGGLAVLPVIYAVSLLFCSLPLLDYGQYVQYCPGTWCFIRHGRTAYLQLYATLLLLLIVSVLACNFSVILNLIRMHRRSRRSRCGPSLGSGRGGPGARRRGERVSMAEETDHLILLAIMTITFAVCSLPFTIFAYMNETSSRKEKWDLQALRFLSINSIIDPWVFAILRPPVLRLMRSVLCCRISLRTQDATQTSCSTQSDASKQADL
The test system of a further data set is Rattus norvegicus. As to the kind of experiment: Analgesic activity in po dosed rat assessed as inhibition of carrageenan-induced mechanical hyperalgesia measured at 1 hr post dose. The data set is classed as functional. The procedure, abridged:
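Rats dosed orally. Mechanical hyperalgesia was induced with carrageenan and assessed 1 h post dose. The value is the minimum effective dose (MED, mg/kg PO).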

Data set [6] can be described thus: Antagonist activity at human DP receptor.
The target of data set [7] is Prostaglandin F2-alpha receptor (Homo sapiens, UniProt P43088). As to the kind of experiment: Antagonist activity at human FP receptor.
Chain of Prostaglandin F2-alpha receptor (P43088 whole entry): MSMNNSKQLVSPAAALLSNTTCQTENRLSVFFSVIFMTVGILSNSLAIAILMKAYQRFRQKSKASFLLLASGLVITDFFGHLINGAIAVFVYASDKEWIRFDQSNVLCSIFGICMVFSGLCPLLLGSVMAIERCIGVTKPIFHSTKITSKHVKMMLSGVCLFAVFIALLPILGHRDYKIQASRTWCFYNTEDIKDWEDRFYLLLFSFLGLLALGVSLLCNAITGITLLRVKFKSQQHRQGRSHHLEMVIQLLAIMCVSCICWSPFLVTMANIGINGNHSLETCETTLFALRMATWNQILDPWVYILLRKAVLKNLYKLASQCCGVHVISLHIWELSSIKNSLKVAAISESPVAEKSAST
A short description of data set [8]: Tmax in Sprague-Dawley rat at 1 mg/kg, po. The data set is classed as ADME, organism-based. Conditions: in vivo. An outline of the steps: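 Oral administration of the compound; Tmax is from plasma concentration–time profiles. Values are mean SD of N = 4 animals per species.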
Data set [9] is described as follows: AUC (0 to infinity) in Sprague-Dawley rat at 1 mg/kg, po. The data set is classed as ADME, organism-based. More on the design: dose 1 mg/kg, route oral, time infinity. Conditions: in vivo. The procedure, abridged: (§1)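 Single 1 mg/kg dose given IV or PO to rats, dogs and monkeys. Plasma pharmacokinetic parameters were derived and reported as mean SD, N = 4.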

The nature of data set [10]: AUC (0 to infinity) in Beagle dog at 1 mg/kg, po. Format: ADME, organism-based, Canis lupus familiaris. More on the design: dose 1 mg/kg, time infinity, route oral. Conditions: in vivo. An outline of the steps: as §1
A short description of data set [11]: AUC (0 to infinity) in cynomolgus monkey at 1 mg/kg, iv. The data set is classed as ADME, organism-based, Macaca fascicularis. Conditions: in vivo. Details: dose 1 mg/kg, route intravenous, time infinity. An outline of the steps: as §1
Data set [12] can be described thus: Total clearance in cynomolgus monkey at 1 mg/kg, iv. The data set is classed as ADME, organism-based, Macaca fascicularis. Conditions: in vivo. An outline of the steps:
(§2)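 A single intravenous injection at 1 mg/kg was given. Plasma concentration–time data gave total clearance (CL_total, mL/min/kg) and steady-state volume of distribution (Vd_ss, L/kg). Values are mean SD of N = 4 animals per species.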

Data set [13] can be described thus: Volume of distribution at steady state in Sprague-Dawley rat at 1 mg/kg, iv. Conditions: in vivo, read-out: Vdss. Format: ADME, organism-based. The procedure, abridged:
as §2

The nature of data set [14]: Volume of distribution at steady state in cynomolgus monkey at 1 mg/kg, iv. The data set is classed as ADME, organism-based, Macaca fascicularis. Conditions: in vivo, read-out: Vdss. An outline of the steps:
as §2

Data set [15] can be described thus: Elimination half life in Sprague-Dawley rat at 1 mg/kg, iv. The data set is classed as ADME, organism-based. Conditions: in vivo, read-out: beta t1/2 (converted). An outline of the steps: as §1
A short description of data set [16]: Elimination half life in Sprague-Dawley rat at 1 mg/kg, po. The data set is classed as ADME, organism-based. Conditions: in vivo, read-out: beta t1/2 (converted). The procedure, abridged: as §1
Data set [17] can be described thus: Elimination half life in cynomolgus monkey at 1 mg/kg, po. Conditions: in vivo, read-out: beta t1/2 (converted). The data set is classed as ADME, organism-based, Macaca fascicularis. An outline of the steps: as §1
Data set [18] is described as follows: Solubility of the compound in pH 5.8 water for injection. Format: physicochemical.

Chain of Prostaglandin E2 receptor EP4 subtype (Homo sapiens, UniProt P35408) (P35408 whole entry): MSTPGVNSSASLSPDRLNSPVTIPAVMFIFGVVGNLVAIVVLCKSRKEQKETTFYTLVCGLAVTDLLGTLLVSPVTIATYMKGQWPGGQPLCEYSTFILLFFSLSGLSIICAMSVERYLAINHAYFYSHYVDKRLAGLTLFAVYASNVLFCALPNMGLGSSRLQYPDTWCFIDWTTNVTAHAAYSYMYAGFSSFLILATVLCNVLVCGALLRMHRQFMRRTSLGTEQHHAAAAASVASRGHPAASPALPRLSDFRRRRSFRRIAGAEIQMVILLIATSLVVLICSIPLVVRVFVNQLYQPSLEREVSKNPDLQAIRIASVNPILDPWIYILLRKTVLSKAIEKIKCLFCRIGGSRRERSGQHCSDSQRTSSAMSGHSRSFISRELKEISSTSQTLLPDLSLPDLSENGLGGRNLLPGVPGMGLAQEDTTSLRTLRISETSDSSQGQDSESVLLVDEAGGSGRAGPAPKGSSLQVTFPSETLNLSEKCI

For orientation: Ki means the equilibrium dissociation constant of an inhibitor or competing ligand from its target. Broadly, the IC50 is the concentration that gives 50% inhibition. As a reminder, the Tmax is the time from dosing to the highest level. By AUC(0-inf) is commonly meant the area under the concentration-time curve extrapolated to infinity. For orientation: clearance means a measure of how efficiently the substance is removed, as volume per time. One may read the solubility as the concentration that dissolves in the medium under given conditions. As for `C[C@H](NC(=O)c1cc(Cl)cnc1Oc1cccc(F)c1)c1ccc(C(=O)O)cc1`, the Ki is 38 nM in [1]; 6.1 nM in [2]; greater than 6000 nM in data set [4]; 1840 nM in [5]; greater than 6000 nM in data set [6]; greater than 6000 nM in data set [7]. Further, the A2 in data set [3] was 1.1 nM. In addition, the IC50 was 16.3 nM in data set [3], greater than 20000 nM in [4] and 1890 nM in data set [5]. For the same compound, the Kb in [3] (read-out: pA2 (converted)) was 1.07 nM. In the data set on Rattus norvegicus, the inhibition entry is “Dose-dependent effect”. In addition, the minimal effective dose in the data set on Rattus norvegicus (read-out: MED) was determined as 1 mg/kg. Further, the Tmax in [8] turned out to be 0.75 h. The AUC(0-inf) in data set [9] is 7090 ng·h/mL; in data set [10], 6080 ng·h/mL; in [11] it was 3390 ng·h/mL. The compound further registered a clearance in [12] of 5.31 mL/min/kg. For the same compound, the Vd was 0.593 L/kg in data set [13] and 4.7 L/kg in data set [14]. For the same compound, the half-life is 4.59 h in [15], 3.71 h in data set [16] and 21.9 h in [17]. Besides, the solubility in data set [18] worked out at 4.3 µg/mL (≈ 10.4 µM).
